Results on 14 compounds are retold here after ChEMBL document CHEMBL2150940, “Mechanism-based design, synthesis and biological studies of N⁵-substituted tetrahydrofolate analogs as inhibitors of cobalamin-dependent methionine synthase and potential anticancer agents” (Eur J Med Chem, 2012).

Assay [1] concerns SK-OV-3. Put plainly: Antiproliferative activity against human SKOV3 cells after 48 hrs. The assay is classed as functional, cell-based. Particulars: SK-OV-3, 48 h. In outline:
(§1)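 Cells kept in RPMI-1640 with 10% fetal bovine serum, penicillin (100 units mL⁻¹) and streptomycin at 37 °C in humidified 5% CO₂. Exponentially growing cells were exposed to a range of compound concentrations for 48 h. Growth inhibition was read by MTT and SRB assays. Values are means of three independent experiments.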

For assay [2], the system named is BGC-823. Put plainly: Antiproliferative activity against human BGC823 cells after 48 hrs. It counts as functional, cell-based. Particulars: BGC-823, 48 h. In outline: as §1
Assay [3] concerns the target Methionine synthase (Homo sapiens, UniProt Q99707). Nature of the assay: Inhibition of methionine synthase in human HL60 cells using L-homocysteine as substrate incubated for 3 hrs prior to substrate addition measured after 10 mins spectrophotometric analysis. It counts as cell-based, HL-60. In outline: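 HL60 cells (1 × 10⁶/well) were serum-starved, then exposed 3 h to varied compound concentrations, lysed in HEPES pH 7.5 buffer and cleared at 4 °C. Lysate was mixed with potassium phosphate pH 7.2, DTT, 5-methyltetrahydrofolate, SAM and hydroxocobalamin (stock levels given) and preincubated 5 min at 37 °C. L-homocysteine started a 10 min 37 °C reaction. HCl/formic acid stop at 80 °C 10 min; A350 read.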

For assay [4], the target named is T1, Dihydrofolate reductase (Homo sapiens, UniProt P00374).
T1 sequence (P00374 whole entry): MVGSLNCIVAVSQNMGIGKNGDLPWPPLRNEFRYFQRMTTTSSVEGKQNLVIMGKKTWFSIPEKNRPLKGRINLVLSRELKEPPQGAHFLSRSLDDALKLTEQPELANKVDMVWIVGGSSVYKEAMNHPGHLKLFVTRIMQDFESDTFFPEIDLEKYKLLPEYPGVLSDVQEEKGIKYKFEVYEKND
Nature of the assay: Inhibition of human recombinant DHFR using dihydrofolate as substrate by spectrophotometric analysis. In outline:
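Recombinant human DHFR was followed spectrophotometrically in 0.1 mM dihydrofolate, 0.3 mM NADPH and 100 mM KCl, pH 7.5, at 32 °C.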

The test system of assay [5] is Bel-7402. Nature of the assay: Antiproliferative activity against human Bel7402 cells after 48 hrs. Particulars: Bel-7402, 48 h. The assay is classed as functional, cell-based. In short, it runs like this:
as §1

Assay [6] has as its system KB. Put plainly: Antiproliferative activity against human KB cells after 48 hrs. It counts as functional, cell-based. In outline:
as §1

For assay [7], the system named is HeLa. Nature of the assay: Antiproliferative activity against human HeLa cells after 48 hrs. It counts as functional, cell-based. In outline:
as §1

For assay [8], the system named is SK-OV-3. Put plainly: Ratio of MTX IC50 to compound IC50 for human SKOV3 cells. The assay is classed as functional.

Chain of Methionine synthase (Q99707 whole entry): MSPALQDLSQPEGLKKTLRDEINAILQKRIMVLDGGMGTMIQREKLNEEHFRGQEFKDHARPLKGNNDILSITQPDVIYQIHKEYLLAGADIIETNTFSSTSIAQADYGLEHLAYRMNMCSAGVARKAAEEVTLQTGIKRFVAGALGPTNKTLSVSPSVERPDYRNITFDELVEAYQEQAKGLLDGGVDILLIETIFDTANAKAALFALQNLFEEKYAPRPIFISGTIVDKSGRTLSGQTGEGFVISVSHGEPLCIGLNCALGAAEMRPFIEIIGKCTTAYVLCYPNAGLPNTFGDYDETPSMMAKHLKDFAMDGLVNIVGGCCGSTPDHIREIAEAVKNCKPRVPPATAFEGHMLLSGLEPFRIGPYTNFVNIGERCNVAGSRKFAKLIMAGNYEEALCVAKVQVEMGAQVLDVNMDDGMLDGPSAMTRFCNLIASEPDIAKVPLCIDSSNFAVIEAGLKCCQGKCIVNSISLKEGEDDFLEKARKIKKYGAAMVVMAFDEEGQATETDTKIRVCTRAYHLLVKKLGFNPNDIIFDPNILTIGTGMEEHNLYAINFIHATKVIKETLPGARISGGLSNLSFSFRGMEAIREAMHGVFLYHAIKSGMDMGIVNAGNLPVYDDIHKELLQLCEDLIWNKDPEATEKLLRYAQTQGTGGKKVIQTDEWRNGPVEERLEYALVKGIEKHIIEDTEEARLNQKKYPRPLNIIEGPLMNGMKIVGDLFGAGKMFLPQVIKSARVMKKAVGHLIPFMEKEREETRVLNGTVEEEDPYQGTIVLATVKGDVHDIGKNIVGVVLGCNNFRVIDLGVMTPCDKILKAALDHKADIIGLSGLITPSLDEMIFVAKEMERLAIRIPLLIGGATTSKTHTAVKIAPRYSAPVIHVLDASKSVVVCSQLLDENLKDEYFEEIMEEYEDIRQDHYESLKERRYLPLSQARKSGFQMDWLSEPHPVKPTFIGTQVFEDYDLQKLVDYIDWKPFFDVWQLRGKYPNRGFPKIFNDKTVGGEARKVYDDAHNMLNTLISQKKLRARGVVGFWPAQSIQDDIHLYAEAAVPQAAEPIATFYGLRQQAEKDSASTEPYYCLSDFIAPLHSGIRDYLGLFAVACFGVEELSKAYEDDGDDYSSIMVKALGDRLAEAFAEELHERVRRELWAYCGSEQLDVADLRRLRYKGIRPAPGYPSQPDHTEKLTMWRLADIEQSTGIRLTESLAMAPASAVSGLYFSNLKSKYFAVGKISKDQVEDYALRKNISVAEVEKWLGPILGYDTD

Consider `Nc1nc(N)c2c(n1)CCC1CN(c3ccc(C(=O)N[C@@H](CCC(=O)O)C(=O)O)cc3)CN21` (some centres undefined), for which the IC50 in assay [1] is 37.4 µM; in assay [2] it was 0.18 µM; in assay [3], 66.4 µM; in assay [4] it was 0.8 µM; in assay [5], 64.7 µM; in assay [6], over 100 µM. Further, half-maximal inhibition in assay [7] (IC50) required 0.13 µM.
`C=CCN(CC1CCc2nc(N)nc(N)c2N1CC=C)c1ccc(C(=O)N[C@@H](CCC(=O)O)C(=O)O)cc1` (some centres undefined): the 50% inhibitory concentration (IC50) in assay [1] was 50.2 µM; in assay [3] it was 15.9 µM; in assay [6], 6.72 µM.
In the case of `C=CCN1c2c(N)nc(N)nc2CCC1CNc1ccc(C(=O)N[C@@H](CCC(=O)O)C(=O)O)cc1` (some centres undefined), the 50% inhibitory concentration (IC50) in assay [1] is 0.87 µM; in assay [3], 27.8 µM; in assay [6], over 100 µM.
`Cc1ccc(S(=O)(=O)N2c3c(N)nc(N)nc3CCC2CN(C)c2ccc(C(=O)N[C@@H](CCC(=O)O)C(=O)O)cc2)cc1` (some centres undefined): the IC50 in assay [1] worked out at 0.45 µM; in assay [2], 0.289 µM; in assay [3], 55 µM; in assay [4] it was 1.07 µM; in assay [5] it was 0.325 µM; in assay [6] it was 0.336 µM. In addition, the IC50 in assay [7] was determined as 0.434 µM.
Regarding `CC(=O)N(CC1CCc2nc(N)nc(N)c2N1C=O)c1ccc(C(=O)N[C@@H](CCC(=O)O)C(=O)O)cc1` (some centres undefined), the half-maximal inhibitory concentration (IC50) was 34.6 µM in assay [1]; 27 µM in assay [2]; 1.73 µM in assay [3]; over 100 µM in assay [4]; 12.3 µM in assay [5]; 20 µM in assay [6]. The compound further had an IC50 in assay [7] of 41.6 µM.
`CN(CC1CCc2nc(N)nc(N)c2N1C=O)c1ccc(C(=O)N[C@@H](CCC(=O)O)C(=O)O)cc1` (some centres undefined): the IC50 is over 100 µM in assay [1]; 6.9 µM in assay [2]; 8.11 µM in assay [3]; 0.032 µM in assay [4]; 65.2 µM in assay [5]; over 130 µM in assay [6]. In assay [7], this compound showed a half-maximal inhibitory concentration (IC50) of 6 µM.
In the case of `C=CCN1c2c(N)nc(N)nc2CCC1CNc1ccc(C(=O)N[C@@H](CCC(=O)O)C(=O)O)cc1Br` (some centres undefined), the figures for the half-inhibitory concentration (IC50) in assay [1], in assay [3] and in assay [6] were over 100 µM, 21 µM and over 100 µM, respectively.
As to `Nc1nc(N)c2c(n1)CCC(CNc1ccc(C(=O)N[C@@H](CCC(=O)O)C(=O)O)cc1)N2` (mixture of isomers), the 50% inhibitory concentration (IC50) in assay [1] was 0.24 µM; in assay [3], 87.9 µM; in assay [6] it was over 100 µM.
In the case of `CC(=O)N(CC1CCc2nc(N)nc(N)c2N1)c1ccc(C(=O)N[C@@H](CCC(=O)O)C(=O)O)cc1` (mixture of isomers), the concentration for half-maximal inhibition (IC50) in assay [1] was over 100 µM; in assay [2], over 100 µM; in assay [3], over 100 µM; in assay [4] it was 0.033 µM; in assay [5], over 100 µM; in assay [6] it was 31.1 µM. In assay [7], this compound displayed an IC50 of over 100 µM.
On to `Nc1nc(N)c2c(n1)CCC(CNc1ccc(C(=O)N[C@@H](CCC(=O)O)C(=O)O)cc1Br)N2CC(Br)CBr` (some centres undefined), for which the half-maximal inhibitory concentration (IC50) in assay [1] was 0.042 µM; in assay [3] it was 1.43 µM; in assay [6], over 100 µM. Also, the “Ratio IC50” value in assay [8] stood at 1.4.
Consider `CN(Cc1cnc2nc(N)nc(N)c2n1)c1ccc(C(=O)N[C@@H](CCC(=O)O)C(=O)O)cc1` [METHOTREXATE], for which the 50% inhibitory concentration (IC50) in assay [1] was found to be 0.06 µM; in assay [6], 20.9 µM.
In the case of `CN(CC1CCc2nc(N)nc(N)c2N1)c1ccc(C(=O)N[C@@H](CCC(=O)O)C(=O)O)cc1` (mixture of isomers), the IC50 was over 100 µM in assay [3] and 0.033 µM in assay [4].
Turning to `Nc1nc(N)c2nc(CNc3ccc(C(=O)N[C@@H](CCC(=O)O)C(=O)O)cc3)ccc2n1`, the 50% inhibitory concentration (IC50) in assay [1] is 0.01 µM; in assay [2] it was 0.01 µM; in assay [3] it was over 100 µM; in assay [4], 0.018 µM; in assay [5], 18.3 µM; in assay [6] it was 2.7 µM. The compound further displayed an IC50 in assay [7] of 0.003 µM.
For the compound `C=CCN1c2c(N)nc(N)nc2CCC1CN(C)c1ccc(C(=O)N[C@@H](CCC(=O)O)C(=O)O)cc1` (some centres undefined), the IC50 was 0.573 µM in assay [1]; 2.09 µM in assay [2]; over 100 µM in assay [3]; 0.42 µM in assay [4]; 61.5 µM in assay [5]; over 100 µM in assay [6]. The IC50 in assay [7] is 0.227 µM.
